Source: ChEMBL document CHEMBL5385894, “The discovery of 12β-methyl-17-epi-18-nor-bile acids as potent and selective TGR5 agonists” (Eur J Med Chem, 2023)
Calls of active or inactive are those of the source. No cut-off for these calls is given here.

How the values were obtained:
[1] = target: T1, G-protein coupled bile acid receptor 1 (Homo sapiens) (UniProt Q8TDU6); test: Agonist activity at human TGR5 expressed in HEK293 cells at 10 uM incubated for 30 mins by SEAP reporter gene based assay relative to control; format: functional, cell-based
T1 sequence (whole entry): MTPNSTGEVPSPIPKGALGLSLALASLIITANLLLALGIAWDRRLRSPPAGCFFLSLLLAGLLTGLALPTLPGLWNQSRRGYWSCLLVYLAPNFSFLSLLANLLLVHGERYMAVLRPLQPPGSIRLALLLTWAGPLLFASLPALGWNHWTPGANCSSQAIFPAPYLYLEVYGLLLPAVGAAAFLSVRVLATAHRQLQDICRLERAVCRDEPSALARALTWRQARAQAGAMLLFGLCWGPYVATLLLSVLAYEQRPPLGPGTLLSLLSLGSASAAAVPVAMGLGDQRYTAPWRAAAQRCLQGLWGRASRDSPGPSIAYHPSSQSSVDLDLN
In short: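 293T/17 cells reverse-transfected with human TGR5 on reporter strips (3.8 × 10^4 cells/well, 20 h), then moved to serum-free DMEM stimulation medium with 1% DMSO. Compound at 10 µM in triplicate, 30 min on the bench, then 7 h at 37 °C. Medium heated 65 °C 30 min, SEAP substrate added, luminescence read. Efficacy is basal-subtracted RLU as % of 10 µM LCA. Mean ± SD of ≥2 independent experiments.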

[2] = target: T2, G-protein coupled bile acid receptor 1 (Homo sapiens, UniProt Q8TDU6); test: Agonist activity at human TGR5 expressed in HEK293 cells incubated for 30 mins by SEAP reporter gene based assay; format: functional, cell-based
T2 sequence (Q8TDU6 whole entry): T1 sequence (whole entry)
In short: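 Human TGR5 reverse-transfected 293T/17 cells in serum-free stimulation medium with 1% DMSO received a concentration series in triplicate, 30 min at bench then 7 h at 37 °C, 5% CO2. SEAP luminescence was read after heat inactivation at 65 °C. Response is % of 10 µM LCA, fitted by four-parameter unconstrained nonlinear regression to give EC50. Mean ± SD of three independent experiments.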

[3] = target: T3, Bile acid receptor (Homo sapiens) (UniProt Q96RI1); test: Agonist activity at FXR (unknown origin) at 10 uM relative to control
T3 sequence (whole entry): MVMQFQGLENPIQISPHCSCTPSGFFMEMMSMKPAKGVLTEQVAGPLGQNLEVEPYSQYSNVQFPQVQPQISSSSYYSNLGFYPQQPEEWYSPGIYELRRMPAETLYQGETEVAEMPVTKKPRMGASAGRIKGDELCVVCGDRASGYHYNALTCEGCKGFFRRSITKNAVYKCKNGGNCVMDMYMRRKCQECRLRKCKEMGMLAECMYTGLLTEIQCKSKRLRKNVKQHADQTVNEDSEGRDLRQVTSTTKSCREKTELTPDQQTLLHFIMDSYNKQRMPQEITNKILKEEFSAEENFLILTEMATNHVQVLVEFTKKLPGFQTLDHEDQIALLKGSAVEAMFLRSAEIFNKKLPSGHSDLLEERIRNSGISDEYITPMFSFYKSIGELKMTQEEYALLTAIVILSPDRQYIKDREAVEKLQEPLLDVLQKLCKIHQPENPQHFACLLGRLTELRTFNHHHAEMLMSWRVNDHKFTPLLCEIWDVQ
In short: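 Nuclear hormone receptor (NHR) transactivation screen at FXR run by Eurofins DiscoverX; test agents at 10 µM.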

Activity ([1]; filed as agonist)	Activity [1]	SMILES	also measured
99%	–	CC[C@H]1[C@@H](O)[C@H]2[C@@H]3CC[C@@H]([C@H](C)CCC(=O)NCCS(=O)(=O)O)[C@H]3[C@H](C)C[C@@H]2[C@@]2(C)CC[C@@H](O)C[C@@H]12	EC50 [2]: 310 nM
–	33%	CC[C@H]1[C@@H](O)[C@H]2[C@@H]3CC[C@H]([C@H](C)CCC(=O)O)[C@H]3[C@H](C)C[C@@H]2[C@@]2(C)CC[C@@H](O)C[C@@H]12	–
61%	–	CC[C@H]1[C@@H](O)[C@H]2[C@@H]3CC[C@@H]([C@H](C)C(=O)NCCS(=O)(=O)O)[C@H]3[C@H](C)C[C@@H]2[C@@]2(C)CC[C@@H](O)C[C@@H]12	–
–	inactive	C[C@H](CCCC(=O)O)[C@H]1CC[C@@H]2[C@@H]1[C@H](C)C[C@H]1[C@H]2[C@H](O)C[C@@H]2C[C@H](O)CC[C@@]21C	–
99%	–	CC[C@H]1[C@@H](O)[C@H]2[C@@H]3CC[C@H]([C@H](C)CCC(=O)NCCS(=O)(=O)O)[C@H]3[C@H](C)C[C@@H]2[C@@]2(C)CC[C@@H](O)C[C@@H]12	EC50 [2]: 5200 nM
–	7%	C[C@H](CC(=O)NCCS(=O)(=O)O)[C@@H]1CC[C@@H]2[C@@H]1[C@H](C)C[C@H]1[C@H]2[C@H](O)C[C@@H]2C[C@H](O)CC[C@@]21C	–
–	11%	CC[C@H]1[C@@H](O)[C@H]2[C@@H]3CC[C@H]([C@H](C)CC(=O)O)[C@H]3[C@H](C)C[C@@H]2[C@@]2(C)CC[C@@H](O)C[C@@H]12	–
–	inactive	CC[C@H]1[C@@H](O)[C@H]2[C@@H]3CC[C@H]([C@H](C)CCCC(=O)NCCS(=O)(=O)O)[C@H]3[C@H](C)C[C@@H]2[C@@]2(C)CC[C@@H](O)C[C@@H]12	–
62%	–	C[C@H](CCCC(=O)NCCS(=O)(=O)O)[C@@H]1CC[C@@H]2[C@@H]1[C@H](C)C[C@H]1[C@H]2[C@H](O)C[C@@H]2C[C@H](O)CC[C@@]21C	–
–	10%	CC[C@H]1[C@@H](O)[C@H]2[C@@H]3CC[C@@H]([C@H](C)C(=O)O)[C@H]3[C@H](C)C[C@@H]2[C@@]2(C)CC[C@@H](O)C[C@@H]12	–
–	4%	C[C@H](CC(=O)O)[C@@H]1CC[C@@H]2[C@@H]1[C@H](C)C[C@H]1[C@H]2[C@H](O)C[C@@H]2C[C@H](O)CC[C@@]21C	–
42%	–	CC[C@H]1[C@@H](O)[C@H]2[C@@H]3CC[C@@H]([C@H](C)CC(=O)O)[C@H]3[C@H](C)C[C@@H]2[C@@]2(C)CC[C@@H](O)C[C@@H]12	–
43%	–	C[C@H](CCCCC(=O)O)[C@@H]1CC[C@@H]2[C@@H]1[C@H](C)C[C@H]1[C@H]2[C@H](O)C[C@@H]2C[C@H](O)CC[C@@]21C	–
99%	–	CC[C@H]1[C@@H](O)[C@H]2[C@@H]3CC[C@@H]([C@H](C)CCCC(=O)NCCS(=O)(=O)O)[C@H]3[C@H](C)C[C@@H]2[C@@]2(C)CC[C@@H](O)C[C@@H]12	EC50 [2]: 270 nM
–	inactive	C[C@H](CCCCC(=O)O)[C@H]1CC[C@@H]2[C@@H]1[C@H](C)C[C@H]1[C@H]2[C@H](O)C[C@@H]2C[C@H](O)CC[C@@]21C	–
–	inactive	CC[C@H]1[C@@H](O)[C@H]2[C@@H]3CC[C@H]([C@H](C)CC(=O)NCCS(=O)(=O)O)[C@H]3[C@H](C)C[C@@H]2[C@@]2(C)CC[C@@H](O)C[C@@H]12	–
62%	–	CC[C@H]1[C@@H](O)[C@H]2[C@@H]3CC[C@@H]([C@H](C)CCC(=O)O)[C@H]3[C@H](C)C[C@@H]2[C@@]2(C)CC[C@@H](O)C[C@@H]12	Activity [3]: 31%
56%	–	C[C@@H]1C[C@H]2[C@H]([C@@H]3CC[C@@H]([C@H](C)C(=O)NCCS(=O)(=O)O)[C@H]31)[C@H](O)C[C@@H]1C[C@H](O)CC[C@@]12C	–
54%	–	CC[C@H]1[C@@H](O)[C@H]2[C@@H]3CC[C@H]([C@H](C)CCCC(=O)O)[C@H]3[C@H](C)C[C@@H]2[C@@]2(C)CC[C@@H](O)C[C@@H]12	–
61%	–	C[C@H](CCC(=O)NCCS(=O)(=O)O)[C@@H]1CC[C@@H]2[C@@H]1[C@H](C)C[C@H]1[C@H]2[C@H](O)C[C@@H]2C[C@H](O)CC[C@@]21C	–
42%	–	CC[C@H]1[C@@H](O)[C@H]2[C@@H]3CC[C@@H]([C@H](C)CC(=O)NCCS(=O)(=O)O)[C@H]3[C@H](C)C[C@@H]2[C@@]2(C)CC[C@@H](O)C[C@@H]12	–
69%	–	CC[C@H]1[C@@H](O)[C@H]2[C@@H]3CC[C@@H]([C@H](C)CCCC(=O)O)[C@H]3[C@H](C)C[C@@H]2[C@@]2(C)CC[C@@H](O)C[C@@H]12	Activity [3]: 23%
–	inactive	C[C@H](CCC(=O)O)[C@H]1CC[C@@H]2[C@@H]1[C@H](C)C[C@H]1[C@H]2[C@H](O)C[C@@H]2C[C@H](O)CC[C@@]21C	–
–	4%	C[C@@H]1C[C@H]2[C@H]([C@@H]3CC[C@@H]([C@H](C)C(=O)O)[C@H]31)[C@H](O)C[C@@H]1C[C@H](O)CC[C@@]12C	–
–	26%	C[C@H](CCCC(=O)O)[C@@H]1CC[C@@H]2[C@@H]1[C@H](C)C[C@H]1[C@H]2[C@H](O)C[C@@H]2C[C@H](O)CC[C@@]21C	–
